Published values gathered from unrelated publications.
Protocols differ between the studies behind these lines.
Peroxisome proliferator-activated receptor alpha: Peroxisome proliferator-activated receptor alpha (Rattus norvegicus, UniProt P37230)
GPR84: G-protein coupled receptor 84 (GPR84, Homo sapiens, UniProt Q9NQS5)

For `CCCC[C@H](NC(=O)[C@H](CO)NC(=O)[C@H](Cc1ccc(O)cc1)NC(=O)[C@H](CO)NC(C)=O)C(=O)N[C@@H](CCC(=O)O)C(=O)N[C@@H](Cc1c[nH]cn1)C(=O)N[C@@H](C)C(=O)N[C@@H](CCCNC(=N)N)C(=O)N[C@@H](Cc1c[nH]c2ccccc12)C(=O)NCC(=O)N[C@@H](CCCCN)C(=O)N1CCC[C@H]1C(=O)N[C@H](C(=O)NCC(=O)N[C@@H](CCCCN)C(=O)N[C@@H](CCCCN)C(=O)N[C@@H](CCCNC(=N)N)C(N)=O)C(C)C`, the EC50 was 7.8 nM (Melanocyte-stimulating hormone receptor (MC1R, Homo sapiens, UniProt Q01726); cAMP, agonist).
`CCC(C)N1CCCn2c1nc1c2c(=O)n(C)c(=O)n1C` (stereo not drawn) has a Ki of greater than 10 µM (Adenosine receptor A3 (ADORA3, Homo sapiens, UniProt P0DMS8); ligand displacement, radioligand; cell membranes).
`Cc1cc2nc3c(=O)[nH]c(=O)nc-3n(C[C@H](O)[C@H](O)[C@H](O)COP(=O)(O)OP(=O)(O)OC[C@H]3O[C@@H](n4cnc5c(N)ncnc54)[C@H](O)[C@@H]3O)c2cc1C` has a Kd of 77 nM (Probable ATP-dependent RNA helicase DDX6 (Homo sapiens, UniProt P26196); binding; lysate).
The EC50 of `Cc1nc(-c2ccc(C(F)(F)F)cc2)sc1C(=O)NCc1ccc(OC(C)(C)C(=O)O)cc1` is reported as 2200 nM (Peroxisome proliferator-activated receptor alpha; reporter gene, agonist, luciferase).
`CC(C)c1nc2cc(OCCCCN3CCN(c4cccc5c4OCCN5)CC3)ccc2s1` gave an EC50 of 2.8 nM (D(2) dopamine receptor (DRD2, Homo sapiens, UniProt P14416); cAMP, agonist, luciferase).
The EC50 of `CC(C)(C)c1ccc(CCNc2cc(=O)[nH]c(=O)[nH]2)cc1` is reported as 43.7 nM (GPR84; cAMP, agonist).
For `Cc1cccc(Nc2cc(Cl)nc(SCC(=O)O)n2)c1C`, the EC50 was 9500 nM (Peroxisome proliferator-activated receptor alpha; reporter gene, agonist, luciferase).
For `O=c1cc(NCCc2cccs2)[nH]c(=O)[nH]1`, the EC50 was 191 nM (GPR84; cAMP, agonist).
`CN1CCN(c2ccc(Nc3ncc4cc(C#N)c(=O)n(C5CCCC5)c4n3)cc2)CC1` has an IC50 of greater than 10 µM (Serine/threonine-protein kinase B-raf (BRAF, Homo sapiens, UniProt P15056); enzyme activity, inhibitor).
